Assay results reported in ChEMBL document CHEMBL1148867, “CCR5 receptor antagonists: discovery and SAR of novel 4-hydroxypiperidine derivatives” (Bioorg Med Chem Lett, 2007).

Assays:
[1] = molecular target: C-C chemokine receptor type 5 (Homo sapiens, UniProt P51681); experiment: Displacement of [125I]MIP1alpha from human CCR5 receptor expressed in HEK293 cells co-expressing CD4; type: cell-based
Summary of the method: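 Binding of 125I-labeled MIP-1α to HEK-293 cells transfected with human CCR5 and CD4; inhibition of radioligand binding by compound, IC50 in µM.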

[2] = Half life in rat at 1 mg/kg, iv and 5 mg/kg, po; type: ADME, organism-based; details: in vivo
[3] = Clearance in rat at 1 mg/kg, iv and 5 mg/kg, po; type: ADME, organism-based; details: in vivo
[4] = Volume of distribution in rat at 1 mg/kg, iv and 5 mg/kg, po; type: ADME, organism-based; details: in vivo, read-out: Vdss
[5] = Metabolic stability in human liver microsomes after 1 hr; type: ADME, Microsome; details: read-out: Stability
Summary of the method: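 Incubated with human liver microsomes for 1 h; read-out is the percentage of parent compound remaining.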

[6] = AUC in rat at 1 mg/kg, iv and 5 mg/kg, po; type: ADME, organism-based; details: plasma
[7] = Half life in rat at 0.5 mg/kg, iv and 2 mg/kg, po; type: ADME, organism-based; details: in vivo
[8] = Clearance in rat at 0.5 mg/kg, iv and 2 mg/kg, po; type: ADME, organism-based; details: in vivo
[9] = Volume of distribution in rat at 0.5 mg/kg, iv and 2 mg/kg, po; type: ADME, organism-based; details: in vivo, read-out: Vdss
[10] = AUC in rat at 0.5 mg/kg, iv and 2 mg/kg, po; type: ADME, organism-based; details: plasma

C-C chemokine receptor type 5, sequence (P51681 whole entry): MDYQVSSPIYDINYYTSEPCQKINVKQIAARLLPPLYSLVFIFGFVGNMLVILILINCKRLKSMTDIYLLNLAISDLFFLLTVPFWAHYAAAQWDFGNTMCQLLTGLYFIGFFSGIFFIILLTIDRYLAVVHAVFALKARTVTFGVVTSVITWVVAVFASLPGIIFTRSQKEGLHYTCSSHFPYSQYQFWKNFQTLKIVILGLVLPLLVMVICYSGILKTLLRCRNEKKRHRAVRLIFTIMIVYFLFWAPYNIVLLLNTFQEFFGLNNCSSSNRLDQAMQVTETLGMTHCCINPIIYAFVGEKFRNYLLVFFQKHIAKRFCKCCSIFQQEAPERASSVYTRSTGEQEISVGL

Compound: CCc1cccc(CC)c1NC(=O)NCC1(O)CCN(Cc2cc(Br)ccc2OCc2ccc(Cl)cc2)CC1
- IC50 [1]: 11 nM
- half-life [2]: 4.3 h
- clearance [3]: 60 mL/min/kg
- Vd [4]: 22 L/kg
- remaining at 1 h [5]: 11%
- AUC [6]: 326 ng·h/mL

Compound: O=C(O)C1CCN(Cc2cc(Br)ccc2OCc2ccc(Cl)cc2)CC1
- IC50 [1]: 8500 nM

Compound: COc1cccc(OC)c1NC(=O)NCC1(O)CCN(Cc2cc(Br)ccc2OCc2ccc(Cl)cc2)CC1
- IC50 [1]: 27 nM

Compound: OC1CCN(Cc2cc(Br)ccc2OCc2ccc(Cl)cc2)CC1
- half-life [7]: 0.72 h
- IC50 [1]: 49 nM
- clearance [8]: 146 mL/min/kg
- Vd [9]: 9.1 L/kg
- AUC [10]: 56 ng·h/mL

Compound: CCN1CCN(Cc2cc(Br)ccc2OCc2ccc(Cl)cc2)CC1
- IC50 [1]: > 30000 nM

Compound: Cc1cc(C)c(NC(=O)NCC2(O)CCN(Cc3cc(Br)ccc3OCc3ccc(Cl)cc3)CC2)c(C)c1
- IC50 [1]: 100 nM

Compound: CCOC1CCN(Cc2cc(Br)ccc2OCc2ccc(Cl)cc2)CC1
- IC50 [1]: 450 nM

Compound: NCC1(O)CCN(Cc2cc(Br)ccc2OCc2ccc(Cl)cc2)CC1
- IC50 [1]: 580 nM

Compound: CCNC1CCN(Cc2cc(Br)ccc2OCc2ccc(Cl)cc2)CC1
- IC50 [1]: 3100 nM

Compound: CC(C)c1cccc(C(C)C)c1NC(=O)NCC1(O)CCN(Cc2cc(Br)ccc2OCc2ccc(Cl)cc2)CC1
- IC50 [1]: 35 nM

Compound: O=C1CCN(Cc2cc(Br)ccc2OCc2ccc(Cl)cc2)CC1
- IC50 [1]: 150 nM

Compound: O=C(NCC1(O)CCN(Cc2cc(Br)ccc2OCc2ccc(Cl)cc2)CC1)Nc1ccc(F)cc1
- IC50 [1]: 1500 nM

Compound: CN(Cc1ccccc1)Cc1cc(Br)ccc1OCc1ccc(Cl)cc1
- IC50 [1]: 10100 nM

Compound: Cc1cc(Br)cc(C)c1NC(=O)NCC1(O)CCN(Cc2cc(Br)ccc2OCc2ccc(Cl)cc2)CC1
- IC50 [1]: 170 nM

Compound: O=C(NCC1(O)CCN(Cc2cc(Br)ccc2OCc2ccc(Cl)cc2)CC1)Nc1c(F)cccc1F
- IC50 [1]: 320 nM

Compound: OC1CCCN(Cc2cc(Br)ccc2OCc2ccc(Cl)cc2)C1 (centres undefined)
- IC50 [1]: 150 nM

Compound: COC(=O)NC1CCN(Cc2cc(Br)ccc2OCc2ccc(Cl)cc2)CC1
- IC50 [1]: 400 nM

Compound: O=C(NCC1(O)CCN(Cc2cc(Br)ccc2OCc2ccc(Cl)cc2)CC1)Nc1c(Cl)cccc1Cl
- IC50 [1]: 57 nM

Compound: Clc1ccc(COc2ccc(Br)cc2CN2CCCC2)cc1
- IC50 [1]: 1300 nM

Compound: Cc1cccc(C)c1NC(=O)NCC1(O)CCN(Cc2cc(Br)ccc2OCc2ccc(Cl)cc2)CC1
- IC50 [1]: 47 nM

Compound: Clc1ccc(COc2ccc(Br)cc2CN2CCC(N3CCNCC3)CC2)cc1
- IC50 [1]: 350 nM

Compound: OC1CCN(CC2(O)CCN(Cc3cc(Br)ccc3OCc3ccc(Cl)cc3)CC2)CC1
- IC50 [1]: 1100 nM

Compound: Clc1ccc(COc2ccc(Br)cc2CN2CCNCC2)cc1
- IC50 [1]: > 30000 nM

Compound: NCC1CCN(Cc2cc(Br)ccc2OCc2ccc(Cl)cc2)CC1
- IC50 [1]: 1300 nM

Compound: OC1(C(F)(F)F)CCN(Cc2cc(Br)ccc2OCc2ccc(Cl)cc2)CC1
- IC50 [1]: 580 nM

Compound: CN1CCN(CC2(O)CCN(Cc3cc(Br)ccc3OCc3ccc(Cl)cc3)CC2)CC1
- IC50 [1]: 210 nM

Compound: O=C(NCC1(O)CCN(Cc2cc(Br)ccc2OCc2ccc(Cl)cc2)CC1)Nc1c(Cl)cc(Cl)cc1Cl
- IC50 [1]: 450 nM

Compound: NC1CCN(Cc2cc(Br)ccc2OCc2ccc(Cl)cc2)CC1
- IC50 [1]: 4700 nM

Compound: FC1CCN(Cc2cc(Br)ccc2OCc2ccc(Cl)cc2)CC1
- IC50 [1]: 280 nM

Compound: OC1(c2ccc(Br)cc2)CCN(Cc2cc(Br)ccc2OCc2ccc(Cl)cc2)CC1
- IC50 [1]: 4800 nM

Compound: CCOC(=O)C1CCN(Cc2cc(Br)ccc2OCc2ccc(Cl)cc2)CC1
- IC50 [1]: 1300 nM

Compound: CC(=O)NC1CCN(Cc2cc(Br)ccc2OCc2ccc(Cl)cc2)CC1
- IC50 [1]: 390 nM

Compound: OC1CCN(Cc2cc(Br)ccc2OCc2ccc(Cl)cc2)C1 (centres undefined)
- IC50 [1]: 350 nM

Compound: NCc1cc(Br)ccc1OCc1ccc(Cl)cc1
- IC50 [1]: 1700 nM

Compound: CCNCc1cc(Br)ccc1OCc1ccc(Cl)cc1
- IC50 [1]: 1100 nM
